A word on the IC50: it is the concentration at which inhibition is half-maximal. Usually inhibition stands for the share of the control response that was lost under treatment. By Ki is commonly meant a dissociation constant, usually derived from enzyme kinetics or from competition with a known ligand.

One experiment has as its system KYSE-140. In words: Cytotoxicity against human KYSE-140 cells after 48 hrs by CCK8 assay. It is filed as functional, cell-based. As to conditions: KYSE-140, 48 h. In short, it runs like this: (§1)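 Exponentially growing Huh7 or KYSE-140 cells seeded at 4,000 cells/well, adhered overnight, then exposed to 6 concentrations for 48 h; DMSO vehicle control. CCK-8 added, 2 h at 37 °C in dark, absorbance at 450 nm. Viability as percent of control OD; IC50 by curve fitting, at least three experiments.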
(In general: Tetrazolium assays rely on reduction of a dye to a coloured formazan, in cell work by metabolically active cells.)

For experiment [1], the target named is T1, Sigma intracellular receptor 2 (Rattus norvegicus) (UniProt Q5U3Y7).
T1 sequence (whole entry): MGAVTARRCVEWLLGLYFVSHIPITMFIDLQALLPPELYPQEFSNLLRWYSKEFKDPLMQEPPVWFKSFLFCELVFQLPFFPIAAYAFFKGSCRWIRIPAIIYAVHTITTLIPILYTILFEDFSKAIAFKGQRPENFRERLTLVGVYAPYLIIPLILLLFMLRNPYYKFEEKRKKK
Kind of experiment: Displacement of [3H]DTG from sigma-2 receptor in Sprague-Dawley rat liver membranes at 1 uM after 120 mins in presence of (+)-pentazocine by microbeta scintillation counting method relative to control. It counts as cell membranes. As to conditions: Membrane. The procedure, abridged:
(§2)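 Single-point screen at 1 µM for displacement of [3H](+)-pentazocine (sigma-1, guinea pig brain membranes) or [3H]-DTG (sigma-2, rat liver membranes, with 100 nM (+)-pentazocine); 25 °C, pH 8.0 Tris buffer. Hits were defined as >50% displacement.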

The target of experiment [2] is Sigma non-opioid intracellular receptor 1 (Cavia porcellus, UniProt Q60492). In words: Displacement of [3H]-(+)-pentazocine from sigma-1 receptor in guinea pig brain membranes after 120 mins by microbeta scintillation counting method. It is filed as cell membranes, Membrane. The procedure, abridged: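 Guinea pig brain membranes (frozen brains minus cerebellum; 300 µg) incubated with 6 nM [3H]-(+)-pentazocine stock (~42 Ci/mmol), 50 mM Tris-HCl pH 8.0, 25 °C, 120 min. Compounds from ethanol, 0.1-1000 nM, 10 points. Ice-cold 10 mM Tris stop, GF/B filtration, scintillation counting. Nonspecific defined with (+)-pentazocine or haloperidol (10 µM).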
In general terms: Displacement assays read how much labelled ligand stays bound in the presence of the test substance.

In experiment [3] the target is T2, Sigma intracellular receptor 2 (Rattus norvegicus, UniProt Q5U3Y7).
T2 sequence (Q5U3Y7 whole entry): T1 sequence (whole entry)
In words: Displacement of [3H]DTG from sigma-2 receptor in Sprague-Dawley rat liver membranes after 120 mins in presence of (+)-pentazocine by microbeta scintillation counting method. It counts as cell membranes, Membrane.

A further experiment has as its system Huh-7. In words: Cytotoxicity against human HuH7 cells after 48 hrs by CCK8 assay. It is filed as functional, cell-based. As to conditions: Huh-7, 48 h. In short, it runs like this:
as §1

The nature of experiment [4]: Selectivity ratio of Ki for sigma-1 receptor in guinea pig brain membranes to Ki for sigma-2 receptor in Sprague-Dawley rat liver membranes. It is filed as cell membranes.
Experiment [5] concerns the target Sigma non-opioid intracellular receptor 1 (Cavia porcellus) (UniProt Q60492). Kind of experiment: Displacement of [3H]-(+)-pentazocine from sigma-1 receptor in guinea pig brain membranes at 1 uM after 120 mins by microbeta scintillation counting method relative to control. It counts as cell membranes. As to conditions: Membrane. The procedure, abridged: as §2
The target in experiment [6] is Sigma non-opioid intracellular receptor 1 (Homo sapiens, UniProt Q99720). Kind of experiment: Binding affinity to sigma-1 receptor (unknown origin).
Experiment [7] concerns the target Sigma intracellular receptor 2 (Homo sapiens, UniProt Q5BJF2). In words: Binding affinity to sigma-2 receptor (unknown origin).

Sigma non-opioid intracellular receptor 1 (Homo sapiens, UniProt Q99720), sequence (Q99720 whole entry): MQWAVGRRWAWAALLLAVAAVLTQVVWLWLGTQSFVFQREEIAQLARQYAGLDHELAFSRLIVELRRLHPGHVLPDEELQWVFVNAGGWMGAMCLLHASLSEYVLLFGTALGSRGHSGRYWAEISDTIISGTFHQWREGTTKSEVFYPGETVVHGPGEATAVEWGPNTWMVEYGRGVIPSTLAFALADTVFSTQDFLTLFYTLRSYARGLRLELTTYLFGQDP
Sigma non-opioid intracellular receptor 1 (Cavia porcellus), sequence (Q60492 whole entry): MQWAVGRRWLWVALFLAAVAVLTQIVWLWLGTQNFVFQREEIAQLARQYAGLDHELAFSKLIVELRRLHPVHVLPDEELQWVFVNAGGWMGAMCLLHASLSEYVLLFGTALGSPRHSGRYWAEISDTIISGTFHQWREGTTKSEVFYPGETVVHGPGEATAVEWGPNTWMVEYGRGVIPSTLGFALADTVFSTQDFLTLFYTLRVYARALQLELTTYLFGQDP
Sigma non-opioid intracellular receptor 1 (Cavia porcellus, UniProt Q60492), sequence (Q60492 whole entry): as above
Sigma intracellular receptor 2 (Homo sapiens, UniProt Q5BJF2), sequence (Q5BJF2 whole entry): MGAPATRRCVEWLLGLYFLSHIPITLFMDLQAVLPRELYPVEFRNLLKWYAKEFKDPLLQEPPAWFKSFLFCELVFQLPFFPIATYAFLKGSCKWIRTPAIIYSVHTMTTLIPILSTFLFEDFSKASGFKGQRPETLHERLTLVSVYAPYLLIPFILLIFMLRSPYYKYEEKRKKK

On to `COc1ccc(C(=O)CN2CCc3cc(OC)c(OC)cc3C2)c(OC)c1`, for which the IC50 in the experiment on KYSE-140 and with Huh-7 was above 0.1 µM throughout. Further, the inhibition in experiment [1] and in experiment [5] was above 50% in each case. The figures for the Ki in experiment [2] and in experiment [3] were above 1000 nM and 53.8 nM, respectively. Moreover, the Ratio Ki in experiment [4] is above 18.
For `COc1ccc(C(O)CN2CCc3cc(OC)c(OC)cc3C2)c(OC)c1` (stereo unspecified), the IC50 in the experiment with KYSE-140 and with Huh-7 was above 0.1 µM throughout. Besides, the inhibition in experiment [1] and in [5] was above 50% each time. Further, the Ki in experiment [2] was above 1000 nM; in experiment [3] it was 62 nM. Also, the Ratio Ki in experiment [4] was above 16.
On to `COc1cc2c(cc1OC)CN(CCCCn1cnc3cc(OC)c(OC)cc3c1=O)CC2`, for which the IC50 with KYSE-140 and in the experiment on Huh-7 was above 0.1 µM each time. In addition, the inhibition in experiment [1] and in experiment [5] was above 50% in each case. Besides, the Ki was above 1000 nM in experiment [2] and 43.8 nM in [3]. For the same compound, in experiment [4], the Ratio Ki was above 22.8.
For the compound `COc1cc2c(cc1OC)CN(CCCn1cnc3cc(OC)c(OC)cc3c1=O)CC2`, the IC50 with KYSE-140 and in the experiment on Huh-7 was above 0.1 µM each time. Also, the inhibition in experiment [1] and in [5] was above 50% each time. Also, the Ki was above 1000 nM in [2] and 13.9 nM in experiment [3]. The Ratio Ki in [4] is above 71.9.
For the compound `COc1cc2c(cc1OC)CN(CCn1cnc3cc(Cl)c([N+](=O)[O-])cc3c1=O)CC2`, the IC50 with KYSE-140 and with Huh-7 was above 0.1 µM each time. Further, the inhibition in experiment [1] and in experiment [5] was above 50% each time. Moreover, the Ki in [2] and in experiment [3] was above 1000 nM each time.
Regarding `COc1ccc(C(=O)CCCCN2CCc3cc(OC)c(OC)cc3C2)c(OC)c1`, the IC50 in the experiment with KYSE-140 is 88.3 µM; in the experiment on Huh-7 it was above 0.1 µM. Moreover, the inhibition in experiment [1] and in experiment [5] was above 50% throughout. The values for the Ki in experiment [2] and in [3] were 32.9 nM and 5.8 nM, respectively. In addition, in experiment [4], the Ratio Ki came out at 5.6.
As for `COc1cc2c(cc1OC)CN(CCCn1cnc3cc(Cl)c([N+](=O)[O-])cc3c1=O)CC2`, the IC50 in the experiment with KYSE-140 and in the experiment with Huh-7 was above 0.1 µM throughout. The inhibition in experiment [1] and in experiment [5] was above 50% throughout. Moreover, the Ki in [2] and in experiment [3] was above 1000 nM each time.
In the case of `COc1ccc(C)cc1NC(=O)OC1C[C@H]2CCC[C@H](C1)N2CCCCCCN` (stereo partly specified), the Ki was found to be 1.42 µM in [6] and 5.19 nM in experiment [7].
`CC[C@H]1C[C@@H]2C[C@H]3c4[nH]c5ccc(OC)cc5c4CCN(C2)[C@@H]13`: the Ki in experiment [6] came to 9.31 µM; in experiment [7], 90.4 nM.
In the case of `COc1ccc(C(=O)CCN2CCc3cc(OC)c(OC)cc3C2)c(OC)c1`, the results for the IC50 in the experiment with KYSE-140 and in the experiment with Huh-7 were above 0.1 µM and 75.3 µM, respectively. In addition, the inhibition in experiment [1] and in experiment [5] was above 50% in each case. Besides, the Ki in [2] is above 1000 nM; in [3] it was 68.1 nM. Moreover, the Ratio Ki in [4] was above 14.
Turning to `COc1ccc(C(=O)CCN2CCc3cc(OC)c(OC)cc3C2)c(C)c1`, the IC50 amounted to 60.1 µM in the experiment with KYSE-140 and 42.8 µM in the experiment on Huh-7. Moreover, the inhibition in [1] and in experiment [5] was above 50% in each case. The values for the Ki in experiment [2] and in experiment [3] were 13.3 nM and 23.7 nM, respectively. Further, in [4], the Ratio Ki came to 0.5.
Consider `COc1cc2c(cc1OC)CN(CCCCn1cnc3cc(Cl)c([N+](=O)[O-])cc3c1=O)CC2`, for which the IC50 in the experiment with KYSE-140 and in the experiment with Huh-7 was above 0.1 µM in each case. Further, the inhibition in [1] and in [5] was above 50% throughout. The Ki in [2] and in experiment [3] was above 1000 nM each time.
As for `COc1ccc(C(=O)CCCCN2CCc3cc(OC)c(OC)cc3C2)c(C)c1`, the IC50 in the experiment on KYSE-140 and in the experiment with Huh-7 was above 0.1 µM in each case. Besides, the inhibition in experiment [1] and in [5] was above 50% in each case. Moreover, the values for the Ki in [2] and in experiment [3] were above 1000 nM and 5.1 nM, respectively. Moreover, in [4], the Ratio Ki was above 196.
Regarding `COc1ccc(C(O)CCCCN2CCc3cc(OC)c(OC)cc3C2)c(OC)c1` (stereo unspecified), the inhibition in [1] and in experiment [5] was above 50% throughout. The results for the Ki in experiment [2] and in experiment [3] were above 1000 nM and 6.2 nM, respectively. The Ratio Ki in [4] was above 161.
With `c1ccc2c(c1)c1ccccc1n2CCCN1CCN(C2CCCCC2)CC1`, the Ki turned out to be 3.45 µM in experiment [6] and 12.6 nM in experiment [7].
Take `COc1cc2c(cc1OC)CN(CCC(=O)c1c(C)c(OC)c(OC)c(OC)c1O)CC2`: the IC50 in the experiment on KYSE-140 was 93.7 µM; with Huh-7 it was 81.6 µM. Further, the inhibition in [1] and in experiment [5] was above 50% each time. For the same compound, the Ki in [2] and in experiment [3] was above 1000 nM each time.
On to `COc1ccc(C(O)CCN2CCc3cc(OC)c(OC)cc3C2)c(OC)c1` (stereo unspecified), for which the IC50 was determined as 26.1 µM in the experiment with KYSE-140 and 45.9 µM with Huh-7. In addition, the inhibition in [1] and in experiment [5] was above 50% in each case. Besides, the Ki is above 1000 nM in [2] and 30.2 nM in experiment [3]. Moreover, the Ratio Ki in experiment [4] was above 33.
As to `CCn1c(=O)n(C(=O)NC2C[C@@H]3CC[C@@H](C2)N3C)c2ccccc21` (stereo partly specified), the Ki is 6.3 µM in experiment [6] and 32 nM in experiment [7].
`COc1ccc(C(O)CCN2CCc3cc(OC)c(OC)cc3C2)c(C)c1` (stereo unspecified): the concentration for half-maximal inhibition (IC50) with KYSE-140 and in the experiment with Huh-7 was above 0.1 µM each time. Besides, the inhibition in [1] and in experiment [5] was above 50% throughout. For the same compound, the Ki was above 1000 nM in experiment [2] and 18.2 nM in experiment [3]. Besides, the Ratio Ki in [4] is above 55.
Take `COc1cc2c(cc1OC)CN(CCCCNC(=O)c1cc(I)cc(OC)c1OCC[18F])CC2`: the results for the Ki in experiment [6] and in [7] were 2.15 µM and 0.26 nM, respectively.
With `COc1ccc(C(O)CCCCN2CCc3cc(OC)c(OC)cc3C2)c(C)c1` (stereo unspecified), the IC50 was 14.9 µM in the experiment with KYSE-140 and 12.5 µM in the experiment with Huh-7. In addition, the inhibition in experiment [1] and in experiment [5] was above 50% in each case. The results for the Ki in experiment [2] and in [3] were above 1000 nM and 5.2 nM, respectively. The Ratio Ki in experiment [4] is above 192.

These data come from ChEMBL document CHEMBL4145543, “Synthesis and pharmacological evaluation of 6,7-dimethoxy-1,2,3,4-tetrahydroisoquinoline derivatives as sigma-2 receptor ligands” (Eur J Med Chem, 2018).
